Reference: ChEMBL document CHEMBL3576834, “Antipodal crambescin A2 homologues from the marine sponge Pseudaxinella reticulata. Antifungal structure-activity relationships” (2015)
In brackets after ≈: the same amount, converted by molar mass.

Columns and labels:
[1] = test system: Cryptococcus gattii; assay: Antifungal activity against Cryptococcus neoformans var. gattii after 48 hrs by microbroth dilution method; format: functional, Cryptococcus bacillisporus
Summary of the method: (§1)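 Microbroth dilution in Antibiotic Medium #3. Test agent in DMSO serially diluted 2-fold across 12 wells. Overnight yeast cultures diluted to OD 0.01−0.02 and added to the wells, final volume 200 μL. Incubated at 35 °C for 48 h, then growth read as OD at 600 nm.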

[2] = test system: Candida albicans; assay: Antifungal activity against Candida albicans ATCC 14503 after 48 hrs by microbroth dilution method; format: functional; conditions: ATCC 14503, 48 h; summary of the method: as §1
[3] = test system: Nakaseomyces glabratus; assay: Antifungal activity against Candida glabrata after 48 hrs by microbroth dilution method; format: functional; summary of the method: as §1
[4] = test system: Pichia kudriavzevii; assay: Antifungal activity against Candida krusei after 48 hrs by microbroth dilution method; format: functional; summary of the method: as §1
[5] = test system: Staphylococcus aureus; assay: Antibacterial activity against Staphylococcus aureus at 80 ug by disk diffusion method; format: functional; conditions: read-out: IZ

SMILES	MIC50 [1]	MIC90 [1]	MIC50 [2]	MIC90 [2]	MIC50 [3]	MIC90 [3]	MIC50 [4]	MIC90 [4]	zone of inhibition at 80 µg/disc [5]
CCCCCCC[C@H]1NC(=N)N2CCCC2=C1C(=O)OCCCCNC(=N)N	1.2 µM (≈ 0.471 µg/mL)	2.3 µM (≈ 0.903 µg/mL)	22 µM (≈ 8.64 µg/mL)	32 µM (≈ 12.6 µg/mL)					
CCCCCCCCC[C@H]1NC(=N)N2CCCC2=C1C(=O)OCCCCNC(=N)N	1.1 µM (≈ 0.463 µg/mL)	2.6 µM (≈ 1.09 µg/mL)	11 µM (≈ 4.63 µg/mL)	22 µM (≈ 9.25 µg/mL)	6.1 µM (≈ 2.57 µg/mL)	27 µM (≈ 11.4 µg/mL)	11 µM (≈ 4.63 µg/mL)	24 µM (≈ 10.1 µg/mL)	
CCCCC[C@H]1NC(=N)N2CCCC2=C1C(=O)OCCCCNC(=N)N	2.5 µM (≈ 0.911 µg/mL)	4.9 µM (≈ 1.79 µg/mL)	39 µM (≈ 14.2 µg/mL)	49 µM (≈ 17.9 µg/mL)	17 µM (≈ 6.2 µg/mL)	41 µM (≈ 14.9 µg/mL)	34 µM (≈ 12.4 µg/mL)	59 µM (≈ 21.5 µg/mL)	8 mm
C[C@@H]1[C@H](O)[C@@H](C)/C=C/C=C/C=C/C=C/C=C/C=C/C=C/[C@H](O[C@@H]2O[C@H](C)[C@@H](O)[C@H](N)[C@@H]2O)C[C@@H]2O[C@](O)(C[C@@H](O)C[C@@H](O)[C@H](O)CC[C@@H](O)C[C@@H](O)CC(=O)O[C@H]1C)C[C@H](O)[C@H]2C(=O)O [AMPHOTERICIN B]	0.055 µM (≈ 0.0508 µg/mL)	0.12 µM (≈ 0.111 µg/mL)	0.037 µM (≈ 0.0342 µg/mL)	0.29 µM (≈ 0.268 µg/mL)	0.098 µM (≈ 0.0906 µg/mL)	0.25 µM (≈ 0.231 µg/mL)	0.17 µM (≈ 0.157 µg/mL)	0.23 µM (≈ 0.213 µg/mL)	
CCCCCCCC[C@H]1NC(=N)N2CCCC2=C1C(=O)OCCCCNC(=N)N	0.85 µM (≈ 0.346 µg/mL)	2.2 µM (≈ 0.894 µg/mL)	14 µM (≈ 5.69 µg/mL)	26 µM (≈ 10.6 µg/mL)					
